Test results published in ChEMBL document CHEMBL1933043.

Columns and labels:
Influenza A virus = experiment: Antiviral activity against influenza A virus (A/swine/OH/511445/2007(H1N1)) Oh7 infected in MDCK cells assessed as inhibition of viral replication after 4 days by quantitative RT-PCR; assay type: functional; settings: (A/swine/OH/511445/2007(H1N1)) Oh7, MDCK, 96 h, read-out: ED50 (the source's name)
[1] = Therapeutic index, ratio of TD50 for MDCK cells to ED50 for influenza A virus (A/swine/OH/511445/2007(H1N1)) Oh7; assay type: cell-based; settings: dog, read-out: Ratio TD50/ED50
Method in brief: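 MDCK cells infected with swine influenza A/swine/OH/511445/2007 (H1N1, Oh7) and incubated with compound at 0.1–150 μM plus trypsin (10 μg/mL) for up to 4 days. Cytopathic effect was scored, and replication was confirmed by immunofluorescence and Western blot against viral nucleoprotein or whole virus. ED50 is the dose giving 50% virus reduction, and TD50 the dose giving 50% cell death. TI is TD50/ED50.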

[2] = Cytotoxicity against MDCK cells after 4 days; assay type: cell-based, Canis lupus familiaris; settings: dog, read-out: TD50
Method in brief: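 MDCK cells exposed to compounds at 0.1–150 μM with trypsin (10 μg/mL) for up to 4 days. Cells were inspected microscopically. TD50 was taken as the dose causing 50% cell death.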

Structure (SMILES)	EC50 (Influenza A virus) [µM]	selectivity ratio [1]	CC50 at 96 h [2] [µM]
O=c1c(O[C@@H]2O[C@H](CO)[C@@H](O)[C@H](O)[C@H]2O)c(-c2ccc(O)c(O)c2)oc2cc(O)cc(O)c12 [ISOQUERCETIN]	1.2	37.6	45.1
CCCOc1cc(O)cc2oc(-c3ccc(O)c(O)c3)c(O)c(=O)c12	> 50		
O=c1c(OCc2ccccc2)c(-c2ccc(OCc3ccccc3)c(OCc3ccccc3)c2)oc2cc(OCc3ccccc3)cc(O)c12	> 50		
O=C(Oc1cc(-c2oc3cc(O)cc(O)c3c(=O)c2O)ccc1O)c1cc(O)c(O)c(O)c1	> 50		
O=c1c(O)c(-c2ccc(O)c(O)c2)oc2cc(O)cc(O)c12 [QUERCETIN]	48.2	1.7	83.4
Nc1cc(C(=O)Oc2c(-c3ccc(O)c(O)c3)oc3cc(O)cc(O)c3c2=O)ccc1O	22.6	2.7	60.1
NCCCOc1cc(-c2oc3cc(O)cc(O)c3c(=O)c2O)ccc1O	> 50		
Nc1ccc(C(=O)Oc2c(-c3ccc(O)c(O)c3)oc3cc(O)cc(O)c3c2=O)cc1O	24.1	2.3	54.8
O=C(Oc1c(-c2ccc(O)c(O)c2)oc2cc(O)cc(O)c2c1=O)c1cc(O)ccc1O	19.4	2.3	45.2
O=C(Oc1c(-c2ccc(O)c(O)c2)oc2cc(O)cc(O)c2c1=O)c1cc(O)c(O)c(O)c1	9.1	9.9	90.2
O=C(O[C@@H]1Cc2c(O)cc(O)cc2O[C@@H]1c1cc(O)c(O)c(O)c1)c1cc(O)c(O)c(O)c1 [EPIGALOCATECHIN GALLATE]	8.3	5.5	45.5
